Results gathered from unrelated publications.
Target: Ephrin type-A receptor 7 (EPHA7, Homo sapiens, UniProt Q15375)

Cn1cc(-c2cccc(N3CCc4c(sc5c4CC(C)(C)C5)C3=O)c2CO)cc(Nc2ccncn2)c1=O
inhibition (enzyme activity, inhibitor; 1 µM): 83%

Cn1cncc1[C@@](O)(COc1ccc(C#N)cc1-c1ccc(OC(F)(F)F)cc1)c1ccc(C#N)cc1
remaining binding (cell-free assay, competition with immobilised ligand; 1 µM): 100%

Nc1ncc(-c2nc(N3CCOCC3)nc(N3CCOCC3)n2)c(C(F)F)n1
remaining binding (cell-free assay, competition with immobilised ligand; 10 µM): 86%

COc1ncccc1-c1cnn2ccc(N3CCN(C(=O)OC(C)C)CC3)nc12
remaining binding (binding, competition with immobilised ligand; 1 µM): 100%

Cc1nn(C)cc1-c1nc2c(N3CCN(Cc4ccc(Cl)cc4)CC3)c(Cl)cnc2[nH]1
remaining binding (binding, competition with immobilised ligand; 1 µM): 100%

O=c1[nH]c2ccccc2n1C1CCN(Cc2ccc(-c3[nH]c4cc5ncnc5cc4nc3-c3ccccc3)cc2)CC1
remaining signal (cell-free assay; 0.5 µM): 109%

COc1cc(Nc2ncc(F)c(Nc3ccc4c(n3)NC(=O)C(C)(C)O4)n2)cc(OC)c1OC
inhibition (binding, competition with immobilised ligand; 10 µM): 100%

Cn1cc(-c2cc(F)cc(N3CCn4c(cc5c4CCCC5)C3=O)c2CO)cc(Nc2ccc(N3CCN(C4COC4)CC3)cn2)c1=O
inhibition (enzyme activity, inhibitor; 0.1 µM): 13%

N#CC1(c2ccccn2)CCN(Cc2cc(C(=O)O)c(=O)n3ccccc23)CC1
remaining binding (cell-free assay, competition with immobilised ligand; 1 µM): 100%

CC(C)(C)c1cc(C=C(C#N)C#N)cc(Br)c1O
remaining activity (enzyme activity, inhibitor; 0.5 µM): 107%
